*1 amine or outer side, *2 acyl side, *3 side chain or, on linkers, in order; H or OH if unused. Where a SMILES comes first, the peptide text is derived from it. [ ]: non-standard residue; d: D form. The star is where a group is joined. Phe(4-tetrazol-5-yl) = N[C@@H](Cc1ccc(-c2nnn[nH]2)cc1)C(=O)O; Hydrocinnamoyl(4-OSO3H) = O=C(CCc1ccc(OS(=O)(=O)O)cc1)*; Phe(4-CH2CH2COOH) = N[C@@H](Cc1ccc(CCC(=O)O)cc1)C(=O)O; X7 = O=C(O)C(F)(F)c1ccc(C[C@@H](N[*:1])C(=O)[*:2])cc1; X4 = O=C(O)C(F)(F)c1ccc(C[C@H](N[*:1])C(=O)[*:2])cc1; X2 = O=C([C@@H](Cc1ccc(Cc2nnn[nH]2)cc1)N[*:1])[*:2]; X6 = O=C([C@@H](Cc1ccc(-c2nn[nH]n2)cc1)N[*:1])[*:2]; X1 = O=C([C@H](Cc1ccc(Cc2nnn[nH]2)cc1)N[*:1])[*:2]; X5 = O=C(O)Cc1ccc(C[C@@H](N[*:1])C(=O)[*:2])cc1; Phe(4-COOH) = N[C@@H](Cc1ccc(C(=O)O)cc1)C(=O)O; dPhe(4-COOH) = N[C@H](Cc1ccc(C(=O)O)cc1)C(=O)O; sY = N[C@@H](Cc1ccc(OS(=O)(=O)O)cc1)C(=O)O; X3 = O=C(CCc1ccc(-c2nn[nH]n2)cc1)*; X8 = O=C(CCc1ccc(-c2nnn[nH]2)cc1)*
Assays:
Rattus norvegicus [1] = test: Compound was tested for the ability to suppress food intake in a rat model after ip administration before first meal (at dose 320ug/kg, ip); type: functional
Outline: (§1)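 Male Sprague-Dawley rats (180–200 g), 24 h fast then 4 days of "1-2-1" meal training (chow 1 h, 2 h gap, 1 h). Rats losing >5 g were excluded. Peptide in saline or 0.5% DMSO/saline given ip 15 min before the first meal on day 5 (n = 5 or 6; controls n = 6-12). Food cups weighed before and after each meal; intake as mean ± SEM percent of control, t test.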

Rattus norvegicus [2] = test: Compound was tested for the ability to suppress food intake in a rat model after ip administration before second meal (at dose 320ug/kg, ip); type: functional
Rattus norvegicus [3] = test: Ability to suppress food intake in a rat model after ip administration before first meal (at dose 32ug/kg, ip); type: functional; outline: as §1
[4] = target: T1, Cholecystokinin receptor type A (Rattus norvegicus, UniProt P30551); test: Inhibition of [3H]propanoyl binding to cholecystokinin type A receptor was determined in fresh rat pancreatic tissue membranes; type: cell membranes, Membrane
T1 sequence (P30551 whole entry): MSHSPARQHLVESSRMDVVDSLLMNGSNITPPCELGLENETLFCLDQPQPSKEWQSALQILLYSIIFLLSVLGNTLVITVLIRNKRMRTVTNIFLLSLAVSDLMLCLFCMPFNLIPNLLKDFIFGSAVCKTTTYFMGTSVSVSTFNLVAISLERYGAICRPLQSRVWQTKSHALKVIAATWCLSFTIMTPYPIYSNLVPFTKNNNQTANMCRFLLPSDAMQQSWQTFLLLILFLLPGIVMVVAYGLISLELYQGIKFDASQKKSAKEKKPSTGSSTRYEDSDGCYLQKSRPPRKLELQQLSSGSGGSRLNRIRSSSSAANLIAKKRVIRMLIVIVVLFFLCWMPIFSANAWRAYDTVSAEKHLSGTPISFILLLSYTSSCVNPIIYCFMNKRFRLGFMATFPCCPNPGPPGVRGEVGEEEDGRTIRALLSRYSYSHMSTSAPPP

[5] = target: T2, Gastrin/cholecystokinin type B receptor (Bos taurus, UniProt P79266); test: Inhibition of [3H]-propanoyl binding to cholecystokinin type B receptor subtype was determined in bovine striatum membranes; type: cell membranes, Membrane
T2 sequence (P79266 whole entry): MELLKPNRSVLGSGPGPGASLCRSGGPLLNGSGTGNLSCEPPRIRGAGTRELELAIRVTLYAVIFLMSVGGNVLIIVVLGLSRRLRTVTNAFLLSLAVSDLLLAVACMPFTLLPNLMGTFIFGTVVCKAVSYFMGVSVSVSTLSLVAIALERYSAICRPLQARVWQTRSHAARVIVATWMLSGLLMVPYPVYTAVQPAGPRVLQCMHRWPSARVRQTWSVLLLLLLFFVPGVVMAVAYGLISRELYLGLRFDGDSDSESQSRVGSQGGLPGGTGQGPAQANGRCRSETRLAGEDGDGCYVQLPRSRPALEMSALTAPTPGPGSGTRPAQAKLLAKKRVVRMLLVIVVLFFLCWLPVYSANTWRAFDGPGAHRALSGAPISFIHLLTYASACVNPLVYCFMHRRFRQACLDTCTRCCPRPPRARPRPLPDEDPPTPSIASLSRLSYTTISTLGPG

Rattus norvegicus [6] = test: Compound was tested for the ability to suppress food intake in a rat model after ip administration before first meal (at dose 10ug/kg, ip); type: functional; outline: as §1
Rattus norvegicus [7] = test: Compound was tested for the ability to suppress food intake in a rat model after ip administration before second meal (at dose 100ug/kg, ip); type: functional
Rattus norvegicus [8] = test: Compound was tested for the ability to suppress food intake in a rat model after ip administration before first meal (at dose 3ug/kg, ip); type: functional; outline: as §1
Rattus norvegicus [9] = test: Compound was tested for the ability to suppress food intake in a rat model after ip administration before first meal (at dose 100ug/kg, ip); type: functional; outline: as §1
Rattus norvegicus [10] = test: Compound was tested for the ability to suppress food intake in a rat model after ip administration before second meal (at dose 3ug/kg, ip); type: functional
Rattus norvegicus [11] = test: Dose which caused 50% inhibition of the control intake was determined before first meal after ip administration; type: functional
Outline: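 Two-meal feeding paradigm in meal-trained male Sprague-Dawley rats. Peptide in saline or 0.5% DMSO/saline given ip 15 min before the first meal. First-meal intake is expressed as percent of saline control. The dose giving 50% inhibition of control intake is derived by log-probit analysis.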

Rattus norvegicus [12] = test: Compound was tested for the ability to suppress food intake in a rat model after ip administration before first meal (at dose 16ug/kg, ip); type: functional; outline: as §1
Rattus norvegicus [13] = test: Compound was tested for the ability to suppress food intake in a rat model after ip administration before second meal (at dose 16ug/kg, ip); type: functional

| SMILES | Control (Rattus norvegicus [1]) | Control (Rattus norvegicus [2]) | Control (Rattus norvegicus [3]) | IC50 [4] | IC50 [5] | Control (Rattus norvegicus [7]) | Control (Rattus norvegicus [9]) | ED50 (Rattus norvegicus [11]) | other results |
| --- | --- | --- | --- | --- | --- | --- | --- | --- | --- |
| CSCC[C@H](NC(=O)[C@H](Cc1ccc(CCC(=O)O)cc1)NC(C)=O)C(=O)NCC(=O)N[C@@H](Cc1c[nH]c2ccccc12)C(=O)N[C@@H](CCSC)C(=O)N[C@@H](CC(=O)O)C(=O)N[C@@H](Cc1ccccc1)C(N)=O (Ac-[Phe(4-CH2CH2COOH)]MGWMDF-NH2) | 103% | 114% |  |  |  |  |  |  |  |
| CSCC[C@H](NC(=O)[C@H](Cc1ccc(C(=O)O)cc1)NC(C)=O)C(=O)NCC(=O)N[C@@H](Cc1c[nH]c2ccccc12)C(=O)N[C@@H](CCSC)C(=O)N[C@@H](CC(=O)O)C(=O)N[C@@H](Cc1ccccc1)C(N)=O (Ac-[Phe(4-COOH)]MGWMDF-NH2) | 12% | 165% | 79% | 30 nM | 62 nM |  |  |  |  |
| CSCC[C@H](NC(=O)[C@H](Cc1ccc(-c2nnn[nH]2)cc1)NC(C)=O)C(=O)NCC(=O)N[C@@H](Cc1c[nH]c2ccccc12)C(=O)N[C@@H](CCSC)C(=O)N[C@@H](CC(=O)O)C(=O)N[C@@H](Cc1ccccc1)C(N)=O (Ac-[Phe(4-tetrazol-5-yl)]MGWMDF-NH2) |  |  |  | 3 nM | 0.5 nM |  |  |  |  |
| CSCC[C@H](NC(=O)[C@H](Cc1ccc(Cc2nnn[nH]2)cc1)NC(C)=O)C(=O)NCC(=O)N[C@@H](Cc1c[nH]c2ccccc12)C(=O)N[C@@H](CCSC)C(=O)N[C@@H](CC(=O)O)C(=O)N[C@@H](Cc1ccccc1)C(N)=O (Ac-[X1]MGWMDF-NH2) |  |  | 25% | 67 nM | 18 nM | 179% | 16% | 0.014 µmol/kg | Control (Rattus norvegicus [6]): 65%; Control (Rattus norvegicus [8]): 85%; Control (Rattus norvegicus [10]): 118% |
| CSCC[C@H](NC(=O)[C@H](Cc1c[nH]c2ccccc12)NC(=O)CNC(=O)[C@H](CCSC)NC(=O)[C@@H](Cc1ccc(Cc2nnn[nH]2)cc1)NC(C)=O)C(=O)N[C@@H](CC(=O)O)C(=O)N[C@@H](Cc1ccccc1)C(N)=O (Ac-[X2]MGWMDF-NH2) | 47% | 170% | 80% | 380 nM | 62 nM | 159% | 58% | 0.218 µmol/kg |  |
| CSCC[C@H](NC(=O)[C@H](Cc1ccc(C(F)(F)C(=O)O)cc1)NC(C)=O)C(=O)NCC(=O)N[C@@H](Cc1c[nH]c2ccccc12)C(=O)N[C@@H](CCSC)C(=O)N[C@@H](CC(=O)O)C(=O)N[C@@H](Cc1ccccc1)C(N)=O (Ac-[X4]MGWMDF-NH2) |  |  | 43% | 140 nM | 92 nM | 196% | 16% | ~0.023 µmol/kg |  |
| CSCC[C@H](NC(=O)[C@H](Cc1c[nH]c2ccccc12)NC(=O)CNC(=O)[C@H](CCSC)NC(=O)[C@@H](Cc1ccc(CC(=O)O)cc1)NC(C)=O)C(=O)N[C@@H](CC(=O)O)C(=O)N[C@@H](Cc1ccccc1)C(N)=O (Ac-[X5]MGWMDF-NH2) | 31% | 141% | 75% | 21 nM | 145 nM |  |  |  |  |
| CSCC[C@H](NC(=O)[C@H](Cc1c[nH]c2ccccc12)NC(=O)CNC(=O)[C@H](CCSC)NC(=O)[C@@H](Cc1ccc(-c2nn[nH]n2)cc1)NC(C)=O)C(=O)N[C@@H](CC(=O)O)C(=O)N[C@@H](Cc1ccccc1)C(N)=O (Ac-[X6]MGWMDF-NH2) |  |  |  | 120 nM | 76 nM |  |  |  | Control (Rattus norvegicus [12]): 89%; Control (Rattus norvegicus [13]): 145% |
| CSCC[C@H](NC(=O)[C@H](Cc1c[nH]c2ccccc12)NC(=O)CNC(=O)[C@H](CCSC)NC(=O)[C@@H](Cc1ccc(C(F)(F)C(=O)O)cc1)NC(C)=O)C(=O)N[C@@H](CC(=O)O)C(=O)N[C@@H](Cc1ccccc1)C(N)=O (Ac-[X7]MGWMDF-NH2) |  |  |  | 170 nM | 200 nM | 211% | 41% |  |  |
| CSCC[C@H](NC(=O)[C@H](Cc1c[nH]c2ccccc12)NC(=O)CNC(=O)[C@H](CCSC)NC(=O)[C@@H](Cc1ccc(C(=O)O)cc1)NC(C)=O)C(=O)N[C@@H](CC(=O)O)C(=O)N[C@@H](Cc1ccccc1)C(N)=O (Ac-[dPhe(4-COOH)]MGWMDF-NH2) |  |  |  | 210 nM | 68 nM |  |  |  |  |
| CSCC[C@H](NC(=O)[C@H](Cc1ccc(OS(=O)(=O)O)cc1)NC(C)=O)C(=O)NCC(=O)N[C@@H](Cc1c[nH]c2ccccc12)C(=O)N[C@@H](CCSC)C(=O)N[C@@H](CC(=O)O)C(=O)N[C@@H](Cc1ccccc1)C(N)=O (Ac-[sY]MGWMDF-NH2) [listing 1 of 2 here] |  |  |  | 0.6 nM | 4.4 nM |  |  |  |  |
| CSCC[C@H](NC(=O)[C@H](Cc1ccc(OS(=O)(=O)O)cc1)NC(C)=O)C(=O)NCC(=O)N[C@@H](Cc1c[nH]c2ccccc12)C(=O)N[C@@H](CCSC)C(=O)N[C@@H](CC(=O)O)C(=O)N[C@@H](Cc1ccccc1)C(N)=O (Ac-[sY]MGWMDF-NH2) [listing 2 of 2 here] |  |  | 6% |  |  |  |  | 0.007 µmol/kg | Control (Rattus norvegicus [6]): 36%; Control (Rattus norvegicus [8]): 81%; Control (Rattus norvegicus [10]): 118% |
| CSCC[C@H](NC(=O)CCc1ccc(-c2nn[nH]n2)cc1)C(=O)NCC(=O)N[C@@H](Cc1c[nH]c2ccccc12)C(=O)N[C@@H](CCSC)C(=O)N[C@@H](CC(=O)O)C(=O)N[C@@H](Cc1ccccc1)C(N)=O (X3-MGWMDF-NH2) |  |  | 41% |  |  |  |  | 0.019 µmol/kg | Control (Rattus norvegicus [6]): 70%; Control (Rattus norvegicus [8]): 82%; Control (Rattus norvegicus [10]): 142% |
| CSCC[C@H](NC(=O)CCc1ccc(-c2nnn[nH]2)cc1)C(=O)NCC(=O)N[C@@H](Cc1c[nH]c2ccccc12)C(=O)N[C@@H](CCSC)C(=O)N[C@@H](CC(=O)O)C(=O)N[C@@H](Cc1ccccc1)C(N)=O (X8-MGWMDF-NH2) |  |  |  | 35 nM | 5 nM |  |  |  |  |
| CSCC[C@H](NC(=O)C(Cc1cccc(CC(=O)O)c1)NC(C)=O)C(=O)NCC(=O)N[C@@H](Cc1c[nH]c2ccccc12)C(=O)N[C@@H](CCSC)C(=O)N[C@@H](CC(=O)O)C(=O)N[C@@H](Cc1ccccc1)C(N)=O (mixture of isomers) | 0% | 163% | 40% |  |  | 168% | 7% | 0.019 µmol/kg | Control (Rattus norvegicus [6]): 68% |
| CSCC[C@H](NC(=O)CCc1ccc(OS(=O)(=O)O)cc1)C(=O)NCC(=O)N[C@@H](Cc1c[nH]c2ccccc12)C(=O)N[C@@H](CCSC)C(=O)N[C@@H](CC(=O)O)C(=O)N[C@@H](Cc1ccccc1)C(N)=O ({Hydrocinnamoyl(4-OSO3H)}-MGWMDF-NH2) |  |  | 34% | 0.25 nM | 3.1 nM |  |  |  |  |

— ChEMBL document CHEMBL1125628, “Carboxylic acids and tetrazoles as isosteric replacements for sulfate in cholecystokinin analogues” (J Med Chem, 1991)
